{"source": "ChEMBL document CHEMBL1127543", "about": "“Dual angiotensin converting enzyme/thromboxane synthase inhibitors” (J Med Chem, 1994)", "key": {"[1]": {"target": "T1, Angiotensin-converting enzyme (Oryctolagus cuniculus, UniProt P12822)", "T1 sequence (P12822 whole entry)": "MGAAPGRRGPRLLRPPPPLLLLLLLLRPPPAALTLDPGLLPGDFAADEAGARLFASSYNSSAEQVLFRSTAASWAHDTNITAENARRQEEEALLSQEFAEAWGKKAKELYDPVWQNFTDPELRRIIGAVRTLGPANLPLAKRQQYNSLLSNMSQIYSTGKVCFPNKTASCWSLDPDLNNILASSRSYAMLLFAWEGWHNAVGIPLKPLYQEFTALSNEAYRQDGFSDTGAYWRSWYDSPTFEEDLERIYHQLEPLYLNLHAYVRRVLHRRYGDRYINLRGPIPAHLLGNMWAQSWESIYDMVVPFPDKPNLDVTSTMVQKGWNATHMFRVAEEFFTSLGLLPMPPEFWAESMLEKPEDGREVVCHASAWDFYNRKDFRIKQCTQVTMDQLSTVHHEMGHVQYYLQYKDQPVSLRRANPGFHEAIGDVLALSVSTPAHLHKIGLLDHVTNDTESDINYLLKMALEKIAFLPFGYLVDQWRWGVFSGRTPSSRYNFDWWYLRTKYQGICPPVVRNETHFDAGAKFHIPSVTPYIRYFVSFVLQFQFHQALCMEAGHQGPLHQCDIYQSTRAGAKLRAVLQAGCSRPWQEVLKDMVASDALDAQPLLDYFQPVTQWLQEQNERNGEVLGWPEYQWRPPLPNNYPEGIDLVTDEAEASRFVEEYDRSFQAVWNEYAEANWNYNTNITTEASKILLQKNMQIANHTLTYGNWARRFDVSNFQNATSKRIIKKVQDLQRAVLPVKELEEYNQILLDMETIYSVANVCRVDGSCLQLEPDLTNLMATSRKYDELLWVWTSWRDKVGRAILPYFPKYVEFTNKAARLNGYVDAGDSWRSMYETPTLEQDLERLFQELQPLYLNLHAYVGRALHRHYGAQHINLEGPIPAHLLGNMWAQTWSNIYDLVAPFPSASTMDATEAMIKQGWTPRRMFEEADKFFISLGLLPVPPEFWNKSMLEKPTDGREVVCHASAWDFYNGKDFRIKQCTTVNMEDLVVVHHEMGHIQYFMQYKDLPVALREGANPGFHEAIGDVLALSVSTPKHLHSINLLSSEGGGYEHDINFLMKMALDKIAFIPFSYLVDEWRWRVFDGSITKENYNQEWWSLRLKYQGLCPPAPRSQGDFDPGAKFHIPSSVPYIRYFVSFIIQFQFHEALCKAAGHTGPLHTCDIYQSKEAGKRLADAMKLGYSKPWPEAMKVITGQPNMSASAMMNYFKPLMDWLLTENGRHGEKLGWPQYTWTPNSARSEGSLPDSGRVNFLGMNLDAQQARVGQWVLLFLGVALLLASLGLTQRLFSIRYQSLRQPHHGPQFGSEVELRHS", "test": "Tested for 50% inhibition of Angiotensin converting enzyme(ACE) obtained from rabbit lung (in vitro)", "how_it_was_run": "(§1)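 ACE was partially purified from rabbit lung and incubated with the synthetic substrate Hip-His-Leu. The hippuric acid product was measured spectrophotometrically. IC50 was read graphically from a range of inhibitor concentrations within the assay's linear range. Each determination was done in duplicate and repeated once.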"}, "Rattus norvegicus [2]": {"tested_on": "Rattus norvegicus", "test": "Antihypertensive activity was measured in spontaneously hypertensive rat (SHR) by measuring the maximum blood pressure when administered orally at dose of 10 mg/kg after 4 hr", "assay_type": "functional", "details": "route oral", "how_it_was_run": "(§2)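 Conscious, fully ambulatory SHR (250–280 g) were fitted with an arterial catheter led through an infusion swivel inside a protective spring. After 24 h recovery from surgery, rats were housed singly. Mean arterial pressure was recorded continuously after dosing over a 6-h period, with later readings up to 24 h. Rats had chow and tap water freely under a 12-h light cycle.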"}, "Rattus norvegicus [3]": {"tested_on": "Rattus norvegicus", "test": "Antihypertensive activity was measured in spontaneously hypertensive rat (SHR) by measuring the blood pressure after 24 hours when administered orally at dose of 10 mg/kg", "assay_type": "functional", "details": "route oral", "how_it_was_run": "as §2"}, "Rattus norvegicus [4]": {"tested_on": "Rattus norvegicus", "test": "Tested for percent inhibition of maximum angiotensin I (AI) pressor response in rats on oral administration of 300 mg/kg after 2 hr", "assay_type": "functional", "how_it_was_run": "(§3)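 Conscious catheterized SHR were prepared as for blood pressure recording. At set times after dosing, angiotensin I was injected intraarterially in 0.5 mL. The rise in arterial pressure was recorded and expressed as percent inhibition of the angiotensin I pressor response.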"}, "Thromboxane-A synthase [5]": {"target": "T2, Thromboxane-A synthase (Homo sapiens, UniProt P24557)", "T2 sequence (P24557 whole entry)": "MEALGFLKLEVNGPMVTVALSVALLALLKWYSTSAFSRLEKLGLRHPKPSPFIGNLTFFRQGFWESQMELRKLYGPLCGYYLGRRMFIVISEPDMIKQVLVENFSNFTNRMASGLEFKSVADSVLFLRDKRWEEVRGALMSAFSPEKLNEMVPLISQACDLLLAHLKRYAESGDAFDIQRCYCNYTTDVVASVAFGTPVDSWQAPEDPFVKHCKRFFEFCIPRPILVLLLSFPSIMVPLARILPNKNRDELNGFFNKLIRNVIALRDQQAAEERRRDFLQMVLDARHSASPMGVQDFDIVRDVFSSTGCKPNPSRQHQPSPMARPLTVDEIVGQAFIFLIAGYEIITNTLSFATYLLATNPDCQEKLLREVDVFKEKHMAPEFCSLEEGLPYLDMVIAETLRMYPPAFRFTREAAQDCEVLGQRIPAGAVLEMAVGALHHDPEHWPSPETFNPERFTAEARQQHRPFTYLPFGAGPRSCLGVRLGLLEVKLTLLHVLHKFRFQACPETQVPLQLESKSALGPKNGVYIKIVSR", "test": "Tested for 50% inhibition of thromboxane synthase (TxS) in human platelets (in vitro)", "how_it_was_run": "(§4)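 IC50 was obtained graphically from a range of compound concentrations within the linear range of the assay. Determinations were made in duplicate and repeated once.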"}, "Rattus norvegicus [6]": {"tested_on": "Rattus norvegicus", "test": "Antihypertensive activity was measured in spontaneously hypertensive rat (SHR) by measuring the maximum blood pressure when administered orally at dose of 10 mg/kg after 6 h", "assay_type": "functional", "details": "route oral", "how_it_was_run": "as §2"}, "Rattus norvegicus [7]": {"tested_on": "Rattus norvegicus", "test": "Tested for percent inhibition of maximum angiotensin I (AI) pressor response in rats on oral administration of 300 mg/kg after 5 hr", "assay_type": "functional", "how_it_was_run": "as §3"}, "[8]": {"target": "T1, Angiotensin-converting enzyme", "test": "Tested for 50% inhibition of Angiotensin converting enzyme(ACE) obtained from rabbit lung (in vitro); Not active", "how_it_was_run": "as §1"}, "Rattus norvegicus [9]": {"tested_on": "Rattus norvegicus", "test": "Tested for percent inhibition of maximum angiotensin I (AI) pressor response in rats on oral administration of 300 mg/kg after 0.5 hr", "assay_type": "functional", "how_it_was_run": "as §3"}, "Rattus norvegicus [10]": {"tested_on": "Rattus norvegicus", "test": "Antihypertensive activity was measured in spontaneously hypertensive rat (SHR) by measuring the maximum blood pressure when administered orally at dose of 10 mg/kg after 5 h", "assay_type": "functional", "details": "route oral", "how_it_was_run": "as §2"}, "Rattus norvegicus [11]": {"tested_on": "Rattus norvegicus", "test": "Antihypertensive activity was measured in spontaneously hypertensive rat (SHR) by measuring the blood pressure after 24 hours on interarterial administration at dose of 1 mg/kg; Not significant", "assay_type": "functional, organism-based", "design": "dose 1 mg/kg", "details": "Artery", "how_it_was_run": "as §2"}, "Rattus norvegicus [12]": {"tested_on": "Rattus norvegicus", "test": "Antihypertensive activity was measured in spontaneously hypertensive rat (SHR) by measuring the blood pressure on interarterial administration at dose of 1 mg/kg after 5 h", "assay_type": "functional, Artery", "how_it_was_run": "as §2"}, "Thromboxane-A synthase [13]": {"target": "T2, Thromboxane-A synthase", "test": "Tested for 50% inhibition of thromboxane synthase (TxS) in human platelets (in vitro); Not active", "how_it_was_run": "as §4"}, "Rattus norvegicus [14]": {"tested_on": "Rattus norvegicus", "test": "Tested for percent inhibition of maximum angiotensin I (AI) pressor response in rats on oral administration of 300 mg/kg after 6 hr", "assay_type": "functional", "how_it_was_run": "as §3"}, "Rattus norvegicus [15]": {"tested_on": "Rattus norvegicus", "test": "Antihypertensive activity was measured in spontaneously hypertensive rat (SHR) by measuring the maximum blood pressure when administered orally at dose of 30 mg/kg after 6 h", "assay_type": "functional", "details": "route oral", "how_it_was_run": "as §2"}, "Rattus norvegicus [16]": {"tested_on": "Rattus norvegicus", "test": "Antihypertensive activity was measured in spontaneously hypertensive rat (SHR) by measuring the blood pressure after 24 hours when administered orally at dose of 30 mg/kg", "assay_type": "functional", "details": "route oral", "how_it_was_run": "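Conscious, unrestrained, fully ambulatory SHR (250–280 g) fed normal pellet chow with free access to tap water, on a 12-h light cycle. Oral dosing used a vehicle at 1 mL/kg po. The read-out was the change in mean arterial pressure from control.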"}}, "note": "Activity calls are given as the source filed them. No cut-off for these calls is given here."}
{"compound": "O=C(O)C(CCCCc1cccc2cncn12)CCC(=O)N1c2ccccc2C[C@H]1C(=O)O", "note": "(stereo partly specified)", "values": [{"measurement": "IC50", "setting": "[1]", "value": 20, "unit": "nM"}]}
{"compound": "NCCCC[C@H](N[C@@H]1CCc2ccccc2N(CC(=O)O)C1=O)C(=O)O", "values": [{"measurement": "IC50", "setting": "[1]", "value": 7, "unit": "nM"}, {"measurement": "Max delta BP", "setting": "Rattus norvegicus [2]", "value": -30, "unit": "mmHg"}, {"measurement": "Delta blood pressure", "setting": "Rattus norvegicus [3]", "value": -18, "unit": "mmHg"}, {"measurement": "inhibition in vivo at 300 mg/kg", "setting": "Rattus norvegicus [4]", "value": 70, "unit": "%"}]}
{"compound": "Cn1c(-c2cccnc2)c(CCCCCC(=O)NCCNCCCC[C@H](N[C@H]2CCc3ccccc3N(CC(=O)[O-])C2=O)C(=O)[O-])c2cc(Cl)ccc21.[K+].[K+]", "values": [{"measurement": "IC50", "setting": "Thromboxane-A synthase [5]", "value": 10, "unit": "nM"}, {"measurement": "IC50", "setting": "[1]", "value": 4, "unit": "nM"}, {"measurement": "Max delta BP", "setting": "Rattus norvegicus [6]", "value": -38, "unit": "mmHg"}, {"measurement": "inhibition in vivo at 300 mg/kg", "setting": "Rattus norvegicus [7]", "value": 39, "unit": "%"}, {"measurement": "Delta blood pressure", "setting": "Rattus norvegicus [3]", "value": -23, "unit": "mmHg"}]}
{"compound": "Cc1c(-c2cccnc2)n(CCCCP(=O)(O)O)c2ccccc12", "values": [{"measurement": "IC50", "setting": "Thromboxane-A synthase [5]", "value": 100, "unit": "nM"}, {"measurement": "IC50", "setting": "[8]", "value": "Not Active"}]}
{"compound": "Cn1c(-c2cccnc2)c(CCCCCC(=O)N(CCO)CCCC[C@H](N[C@H]2CCc3ccccc3N(CC(=O)O)C2=O)C(=O)O)c2cc(Cl)ccc21", "values": [{"measurement": "inhibition in vivo at 300 mg/kg", "setting": "Rattus norvegicus [9]", "value": 76, "unit": "%"}, {"measurement": "Max delta BP", "setting": "Rattus norvegicus [10]", "value": -42, "unit": "mmHg"}, {"measurement": "IC50", "setting": "[1]", "value": 10, "unit": "nM"}, {"measurement": "inhibition in vivo at 300 mg/kg", "setting": "Rattus norvegicus [7]", "value": 30, "unit": "%"}, {"measurement": "Delta blood pressure", "setting": "Rattus norvegicus [3]", "value": -30, "unit": "mmHg"}, {"measurement": "Delta blood pressure", "setting": "Rattus norvegicus [11]", "value": "inactive"}, {"measurement": "Max delta BP", "setting": "Rattus norvegicus [12]", "value": -23, "unit": "mmHg"}]}
{"compound": "CCOC(=O)[C@H](CCc1ccccc1)N[C@H]1CCc2ccccc2N(CC(=O)O)C1=O", "note": "[BENAZEPRIL]", "values": [{"measurement": "IC50", "setting": "Thromboxane-A synthase [13]", "value": "Not Active"}, {"measurement": "IC50", "setting": "[1]", "value": 2, "unit": "nM"}]}
{"compound": "CNCCN(CCCC[C@H](N[C@H]1CCc2ccccc2N(CC(=O)[O-])C1=O)C(=O)[O-])C(=O)CCCCCc1c(-c2cccnc2)n(C)c2ccc(Cl)cc12.[Na+].[Na+]", "values": [{"measurement": "IC50", "setting": "Thromboxane-A synthase [5]", "value": 18, "unit": "nM"}, {"measurement": "IC50", "setting": "[1]", "value": 10, "unit": "nM"}, {"measurement": "inhibition in vivo at 300 mg/kg", "setting": "Rattus norvegicus [14]", "value": 71, "unit": "%"}, {"measurement": "Max delta BP", "setting": "Rattus norvegicus [15]", "value": -39, "unit": "mmHg"}, {"measurement": "Delta blood pressure", "setting": "Rattus norvegicus [16]", "value": -20, "unit": "mmHg"}]}
{"compound": "Cc1c(-c2cccnc2)n(CCCCCCCC(=O)O)c2ccccc12", "values": [{"measurement": "IC50", "setting": "[8]", "value": "Not Active"}]}
{"compound": "O=C(O)CN1C(=O)[C@@H](N[C@@H](CCc2ccccc2)C(=O)O)C[C@@H](O)c2ccccc21", "values": [{"measurement": "IC50", "setting": "Thromboxane-A synthase [13]", "value": "Not Active"}, {"measurement": "IC50", "setting": "[1]", "value": 8, "unit": "nM"}]}
{"compound": "Cc1c(-c2cccnc2)n(CCCCP(=O)(O)OC2CCc3ccccc3N(CC(=O)O)C2=O)c2ccccc12", "note": "(stereo unspecified)", "values": [{"measurement": "IC50", "setting": "Thromboxane-A synthase [5]", "value": 20, "unit": "nM"}, {"measurement": "IC50", "setting": "[1]", "value": 30, "unit": "nM"}]}
